Key:
Format in all cases: functional
SK-OV-3 [1] = test: Growth inhibition of human SKOV3 cells assessed as cell growth at 10 '-6 M after 48 hrs by sulforhodamine B assay; settings: SK-OV-3, 48 h, read-out: Activity
SNB-75 [2] = test: Growth inhibition of human SNB75 cells assessed as growth inhibition at 10 uM after 48 hrs by sulforhodamine B assay; settings: SNB-75, 48 h, read-out: GI
NCI-H322M = test: Growth inhibition of human NCI-H322M cells assessed as growth inhibition at 10 uM after 48 hrs by sulforhodamine B assay; settings: read-out: GI
SNB-75 [3] = test: Growth inhibition of human SNB75 cells assessed as cell growth at 10 '-6 M after 48 hrs by sulforhodamine B assay; settings: SNB-75, 48 h, read-out: Activity
LOX IMVI = test: Growth inhibition of human LOXIMVI cells after 48 hrs by sulforhodamine B assay
Procedure, shortened: (§1)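 NCI 60-cell-line five-dose screen. Cells were plated at 5,000–40,000/well by doubling time and grown 24 h at 37 °C, 5% CO2. Time-zero plates were TCA-fixed. Drug from DMSO stock was tested at 0.01, 0.1, 1, 10 and 100 µM final for 48 h continuous exposure. Read-out was SRB at 515 nm. GI50 is the concentration giving 50% reduction in net protein increase versus untreated control.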

SK-MEL-5 = test: Growth inhibition of human SK-MEL-5 cells assessed as cell growth at 10 '-6 M after 48 hrs by sulforhodamine B assay; settings: SK-MEL-5, 48 h, read-out: Activity
HOP-62 = test: Growth inhibition of human HOP62 cells assessed as cell growth at 10 '-4 M after 48 hrs by sulforhodamine B assay; settings: HOP-62, 48 h, read-out: Activity
HT-29 = test: Growth inhibition of human HT-29 cells assessed as cell growth at 10 '-5 M after 48 hrs by sulforhodamine B assay; settings: HT-29, 48 h, read-out: Activity
MDA-MB-435 [4] = test: Growth inhibition of human MDA-MB-435 cells assessed as cell growth at 10 '-7 M after 48 hrs by sulforhodamine B assay; settings: MDA-MB-435, 48 h, read-out: Activity
DU-145 = test: Growth inhibition of human DU145 cells after 48 hrs by sulforhodamine B assay; settings: DU-145, 48 h; procedure, shortened: as §1
A549 = test: Growth inhibition of human A549 cells assessed as cell growth at 10 '-4 M after 48 hrs by sulforhodamine B assay; settings: A549, 48 h, read-out: Activity
Procedure, shortened: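 Percent growth at each of the five concentrations of the 48 h continuous-exposure NCI SRB screen. Drug stocks were in DMSO at 400× the top final concentration and diluted in medium with gentamicin. Growth was calculated as [(Ti-Tz)/(C-Tz)]×100 when Ti ≥ Tz, or [(Ti-Tz)/Tz]×100 when Ti < Tz. Tz plates were fixed at drug addition; untreated wells served as control. Absorbance was read at 515 nm.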

MDA-MB-435 [5] = test: Growth inhibition of human MDA-MB-435 cells assessed as cell growth at 10 '-4 M after 48 hrs by sulforhodamine B assay; settings: MDA-MB-435, 48 h, read-out: Activity
HCT-15 = test: Growth inhibition of human HCT15 cells assessed as cell growth at 10 '-8 M after 48 hrs by sulforhodamine B assay; settings: HCT-15, 48 h, read-out: Activity
MOLT-4 [6] = test: Growth inhibition of human MOLT4 cells assessed as cell growth at 10 '-4 M after 48 hrs by sulforhodamine B assay; settings: MOLT-4, 48 h, read-out: Activity
RPMI-8226 = test: Growth inhibition of human RPMI8226 cells assessed as cell growth at 10 '-7 M after 48 hrs by sulforhodamine B assay; settings: RPMI-8226, 48 h, read-out: Activity
IGROV-1 = test: Growth inhibition of human IGROV1 cells assessed as cell growth at 10 '-6 M after 48 hrs by sulforhodamine B assay; settings: IGROV-1, 48 h, read-out: Activity
MOLT-4 [7] = test: Growth inhibition of human MOLT4 cells assessed as cell growth at 10 '-5 M after 48 hrs by sulforhodamine B assay; settings: MOLT-4, 48 h, read-out: Activity
SK-OV-3 [8] = test: Growth inhibition of human SKOV3 cells assessed as cell growth at 10 '-7 M after 48 hrs by sulforhodamine B assay; settings: SK-OV-3, 48 h, read-out: Activity
[9] = Growth inhibition of human EKVX cells assessed as cell growth at 10 '-6 M after 48 hrs by sulforhodamine B assay; settings: read-out: Activity
[10] = read-out: LD50 (the source's name)

Cc1cc(=O)oc2cc(OCCn3c(C)nn(-c4ccc(Cl)cc4)c3=O)ccc12
growth at 1 µM (SK-OV-3 [1]): 88%
inhibition of growth at 10 µM (SNB-75 [2]): 79.6%
inhibition of growth at 10 µM (NCI-H322M): 41.3%
growth at 1 µM (SNB-75 [3]): 74%
GI50 (LOX IMVI): 4830 nM
TGI (LOX IMVI): > 1000 nM
CC50 (LOX IMVI; [10]): > 1000 nM
growth at 1 µM (SK-MEL-5): 47%
growth at 100 µM (HOP-62): -8%
growth at 10 µM (HT-29): 14%
growth at 0.1 µM (MDA-MB-435 [4]): 94%
GI50 (DU-145): 3900 nM
TGI (DU-145): > 1000 nM
CC50 (DU-145; [10]): > 1000 nM
growth at 100 µM (A549): 27%
growth at 100 µM (MDA-MB-435 [5]): -26%
growth at 0.01 µM (HCT-15): 98%
growth at 100 µM (MOLT-4 [6]): 17%
growth at 0.1 µM (RPMI-8226): 97%
growth at 1 µM (IGROV-1): 93%
growth at 10 µM (MOLT-4 [7]): 26%
growth at 0.1 µM (SK-OV-3 [8]): 103%
growth at 1 µM [9]: 88%
